Experimental data from ChEMBL document CHEMBL4814057, “4-4-(Anilinomethyl)-3-[4-(trifluoromethyl)phenyl]-1H-pyrazol-1-ylbenzoic acid derivatives as potent anti-gram-positive bacterial agents” (Eur J Med Chem, 2021).
≈ marks a conversion by molar mass, not a printed value. Calls of active or inactive are those of the source. The calls are words filed in the database; no cut-off is given here.

What was measured:
Staphylococcus aureus [1] = assay: Antimicrobial activity against methicillin-susceptible Staphylococcus aureus ATCC 25923 assessed as bacterial growth inhibitions by CLSI protocol based microdilution method; assay type: functional
Staphylococcus aureus [2] = assay: Antimicrobial activity against antibiotic-resistant Staphylococcus aureus BM-2312 assessed as bacterial growth inhibitions by CLSI protocol based microdilution method; assay type: functional
Staphylococcus aureus [3] = assay: Antimicrobial activity against methicillin-resistant Staphylococcus aureus ATCC 33591 assessed as bacterial growth inhibitions by CLSI protocol based microdilution method; assay type: functional
Staphylococcus aureus [4] = assay: Antimicrobial activity against methicillin-resistant Staphylococcus aureus ATCC 700699 assessed as bacterial growth inhibitions by CLSI protocol based microdilution method; assay type: functional
Staphylococcus aureus [5] = assay: Antimicrobial activity against methicillin-resistant Staphylococcus aureus ATCC 33592 assessed as bacterial growth inhibitions by CLSI protocol based microdilution method; assay type: functional
[6] = system: Staphylococcus epidermidis; assay: Antimicrobial activity against methicillin-resistant Staphylococcus epidermidis ATCC 700296 assessed as bacterial growth inhibitions by CLSI protocol based microdilution method; assay type: functional
Bacillus subtilis = assay: Antimicrobial activity against Bacillus subtilis ATCC 6623 assessed as bacterial growth inhibitions by CLSI protocol based microdilution method; assay type: functional
Method in brief: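 Broth microdilution starting at 50 µg/ml with 2-fold serial dilutions; run in triplicate.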

Enterococcus faecium = assay: Antimicrobial activity against vancomycin-resistant Enterococcus faecium ATCC 700221 assessed as bacterial growth inhibitions by CLSI protocol based microdilution method; assay type: functional
Enterococcus faecalis [7] = assay: Antimicrobial activity against vancomycin-susceptible Enterococcus faecalis ATCC 29212 assessed as bacterial growth inhibitions by CLSI protocol based microdilution method
Staphylococcus aureus [8] = assay: Antibacterial activity against methicillin resistant Staphylococcus aureus ATCC 700699 persisters assessed as reduction in viability at 64 times MIC by colony counting method; assay type: functional, organism-based
Method in brief: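 Stationary-phase S. aureus from overnight CAMHB culture (35 °C, 200 rpm), washed thrice in PBS, diluted to ~5 × 10^8 CFU/ml. Incubated with antibiotic at 35 °C, 200 rpm. Aliquots taken at set times, washed, serially diluted in PBS, drop-plated (6 × 6) on TSA with 5% sheep blood. Colonies counted after 18–20 h at 35 °C. Triplicates.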

Enterococcus faecalis [9] = assay: Antibiofilm activity against Enterococcus faecalis ATCC 29212 assessed as inhibition of biofilm formation at 2 times MIC after 24 hrs by crystal violet staining based assay relative to control; assay type: functional; design: scale not given: the % may be the effect or the level left
Method in brief: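 Overnight culture brought to 0.5 McFarland in PBS, diluted 1:100 in CAMHB with 1% glucose. Inhibition: cells plus compound (in DMSO) at 2x, 1x, 0.5xMIC, 24 h at 35 °C, triplicate. Destruction: 24 h biofilm grown without drug, washed, fresh medium with compound, further 24 h. Then washed, dried, 0.1% crystal violet, solubilized in 33% acetic acid, OD 620 nm. Controls are DMSO-only and broth-only wells.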

| Molecule | MIC (Staphylococcus aureus [1]) [µg/mL] | MIC (Staphylococcus aureus [2]) [µg/mL] | MIC (Staphylococcus aureus [3]) [µg/mL] | MIC (Staphylococcus aureus [4]) [µg/mL] | MIC (Staphylococcus aureus [5]) [µg/mL] | MIC [6] [µg/mL] | MIC (Bacillus subtilis) [µg/mL] | MIC (Enterococcus faecium) [µg/mL] | MIC (Enterococcus faecalis [7]) [µg/mL] | Activity (Staphylococcus aureus [8]) | Activity (Enterococcus faecalis [9]) [%] |
| --- | --- | --- | --- | --- | --- | --- | --- | --- | --- | --- | --- |
| O=C(O)c1ccc(-n2cc(CNc3cccc(F)c3)c(-c3ccc(C(F)(F)F)cc3)n2)cc1 | 3.12 (≈ 6.85 µM) | 3.12 (≈ 6.85 µM) | 3.12 (≈ 6.85 µM) | 3.12 (≈ 6.85 µM) | 3.12 (≈ 6.85 µM) | 6.25 (≈ 13.7 µM) | 1.56 (≈ 3.43 µM) | 6.25 (≈ 13.7 µM) | 25 (≈ 54.9 µM) | – | – |
| O=C(O)c1ccc(-n2cc(CNc3cc(C(F)(F)F)ccc3F)c(-c3ccc(C(F)(F)F)cc3)n2)cc1 | 1.56 (≈ 2.98 µM) | 0.78 (≈ 1.49 µM) | 0.78 (≈ 1.49 µM) | 0.78 (≈ 1.49 µM) | 1.56 (≈ 2.98 µM) | 3.12 (≈ 5.96 µM) | 0.78 (≈ 1.49 µM) | 1.56 (≈ 2.98 µM) | 6.25 (≈ 11.9 µM) | – | – |
| O=C(O)c1ccc(-n2cc(CNc3cc(Cl)c(F)cc3F)c(-c3ccc(C(F)(F)F)cc3)n2)cc1 | 1.56 (≈ 3.07 µM) | 0.78 (≈ 1.54 µM) | 1.56 (≈ 3.07 µM) | 0.78 (≈ 1.54 µM) | 1.56 (≈ 3.07 µM) | 3.12 (≈ 6.14 µM) | 0.78 (≈ 1.54 µM) | 1.56 (≈ 3.07 µM) | 6.25 (≈ 12.3 µM) | – | – |
| O=C(O)c1ccc(-n2cc(CNc3ccc(N4CCOCC4)c(C(F)(F)F)c3)c(-c3ccc(C(F)(F)F)cc3)n2)cc1 | 0.78 (≈ 1.32 µM) | 1.56 (≈ 2.64 µM) | 0.78 (≈ 1.32 µM) | 0.78 (≈ 1.32 µM) | 0.78 (≈ 1.32 µM) | 1.56 (≈ 2.64 µM) | 0.78 (≈ 1.32 µM) | 0.78 (≈ 1.32 µM) | 1.56 (≈ 2.64 µM) | – | – |
| GENTAMICIN | – | – | – | – | – | – | – | – | – | inactive | – |
| O=C(O)c1ccc(-n2cc(CNc3ccc(Cl)c(Cl)c3F)c(-c3ccc(C(F)(F)F)cc3)n2)cc1 | 0.78 (≈ 1.49 µM) | 0.78 (≈ 1.49 µM) | 0.78 (≈ 1.49 µM) | 0.78 (≈ 1.49 µM) | 0.78 (≈ 1.49 µM) | 0.78 (≈ 1.49 µM) | 0.78 (≈ 1.49 µM) | 0.78 (≈ 1.49 µM) | 1.56 (≈ 2.98 µM) | – | – |
| N#Cc1ccc(NCc2cn(-c3ccc(C(=O)O)cc3)nc2-c2ccc(C(F)(F)F)cc2)cc1C(F)(F)F | 1.56 (≈ 2.94 µM) | 1.56 (≈ 2.94 µM) | 0.78 (≈ 1.47 µM) | 1.56 (≈ 2.94 µM) | 0.78 (≈ 1.47 µM) | 3.12 (≈ 5.88 µM) | 0.78 (≈ 1.47 µM) | 6.25 (≈ 11.8 µM) | 12.5 (≈ 23.6 µM) | – | – |
| Cc1ccc(NCc2cn(-c3ccc(C(=O)O)cc3)nc2-c2ccc(C(F)(F)F)cc2)cc1Cl | 0.78 (≈ 1.61 µM) | 0.78 (≈ 1.61 µM) | 0.78 (≈ 1.61 µM) | 0.78 (≈ 1.61 µM) | 0.78 (≈ 1.61 µM) | 1.56 (≈ 3.21 µM) | 0.78 (≈ 1.61 µM) | 0.78 (≈ 1.61 µM) | 3.12 (≈ 6.42 µM) | – | – |
| O=C(O)c1ccc(-n2cc(CNc3cc(Cl)c(F)c(Cl)c3F)c(-c3ccc(C(F)(F)F)cc3)n2)cc1 | 0.78 (≈ 1.44 µM) | 0.78 (≈ 1.44 µM) | 0.78 (≈ 1.44 µM) | 0.78 (≈ 1.44 µM) | 0.78 (≈ 1.44 µM) | 0.78 (≈ 1.44 µM) | 0.78 (≈ 1.44 µM) | 0.78 (≈ 1.44 µM) | 0.78 (≈ 1.44 µM) | – | 80 |
| O=C(O)c1ccc(-n2cc(CNc3cccc(C(F)(F)F)c3)c(-c3ccc(C(F)(F)F)cc3)n2)cc1 | 1.56 (≈ 3.09 µM) | 1.56 (≈ 3.09 µM) | 0.78 (≈ 1.54 µM) | 0.38 (≈ 0.752 µM) | 0.78 (≈ 1.54 µM) | 1.56 (≈ 3.09 µM) | 0.78 (≈ 1.54 µM) | 1.56 (≈ 3.09 µM) | 6.25 (≈ 12.4 µM) | – | – |
| O=C(O)c1ccc(-n2cc(CNc3ccccc3)c(-c3ccc(C(F)(F)F)cc3)n2)cc1 | 12.5 (≈ 28.6 µM) | 12.5 (≈ 28.6 µM) | 6.25 (≈ 14.3 µM) | 6.25 (≈ 14.3 µM) | 6.25 (≈ 14.3 µM) | 12.5 (≈ 28.6 µM) | 3.12 (≈ 7.13 µM) | 6.25 (≈ 14.3 µM) | 25 (≈ 57.2 µM) | – | – |
| O=C(O)c1ccc(-n2cc(CNc3cccc(OC(F)(F)F)c3)c(-c3ccc(C(F)(F)F)cc3)n2)cc1 | 0.78 (≈ 1.5 µM) | 0.78 (≈ 1.5 µM) | 0.78 (≈ 1.5 µM) | 50 (≈ 95.9 µM) | 0.78 (≈ 1.5 µM) | 3.12 (≈ 5.98 µM) | 0.78 (≈ 1.5 µM) | 0.78 (≈ 1.5 µM) | 3.12 (≈ 5.98 µM) | – | – |
